Measurements taken from ChEMBL document CHEMBL1129056, “Synthesis and in vitro evaluation of new wortmannin esters: potent inhibitors of phosphatidylinositol 3-kinase” (J Med Chem, 1996).
≈ marks a conversion by molar mass, not a printed value.

Experiments:
[1] = Inhibition of Phosphatidylinositol 3-kinase from bovine brain; parameters: species or system Bos taurus
In short: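 Purified bovine brain PI 3-kinase with phosphatidylinositol as substrate. Lipid products extracted and separated by TLC with autoradiography. PI-3-P spots scraped and counted by liquid scintillation.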

[2] = test system: CCRF-CEM; assay: Cytotoxicity in rapidly proliferating CCRF-CEM cell lines after 72 hr exposure; assay type: functional, Homo sapiens

C=CC(=O)O[C@@H]1C[C@]2(C)C(=O)CC[C@H]2C2=C1[C@]1(C)c3c(coc3C2=O)C(=O)O[C@@H]1COC gave an IC50 [1] of 0.95 ng/mL (≈ 2.16 nM) and a CT50 [2] of 0.4 µg/mL.
In the case of COC[C@H]1OC(=O)c2coc3c2[C@@]1(C)C1=C(C3=O)[C@@H]2CCC(=O)[C@@]2(C)C[C@H]1OC(=O)CCl, the IC50 [1] is reported as 1.3 ng/mL (≈ 2.81 nM) and the CT50 [2] is reported as 0.7 µg/mL.
For CCC(=O)O[C@@H]1C[C@]2(C)C(=O)CC[C@H]2C2=C1[C@]1(C)c3c(coc3C2=O)C(=O)O[C@@H]1COC, the IC50 [1] was 0.6 ng/mL (≈ 1.36 nM) and the CT50 [2] was 0.2 µg/mL.
For CCCCC(=O)O[C@@H]1C[C@]2(C)C(=O)CC[C@H]2C2=C1[C@]1(C)c3c(coc3C2=O)C(=O)O[C@@H]1COC, the IC50 [1] was 1.2 ng/mL (≈ 2.55 nM) and the CT50 [2] was 0.8 µg/mL.
CCC(=O)O[C@@H]1C[C@]2(C)C(OC(C)=O)CC[C@H]2C2=C1[C@]1(C)c3c(coc3C2=O)C(=O)O[C@@H]1COC (some centres undefined) showed an IC50 [1] of 56.5 ng/mL (≈ 116 nM) and a CT50 [2] of 3.1 µg/mL.
With COC[C@H]1OC(=O)c2coc3c2[C@@]1(C)C1=C(C3=O)[C@@H]2CCC(=O)[C@@]2(C)C[C@H]1OC(=O)Cc1ccccc1 the IC50 [1] was 1.53 ng/mL (≈ 3.03 nM) and the CT50 [2] was 1 µg/mL.
Work on COC[C@H]1OC(=O)c2coc3c2[C@@]1(C)C1=C(C3=O)[C@@H]2CCC(=O)[C@@]2(C)C[C@H]1O yielded an IC50 [1] of 10 ng/mL (≈ 25.9 nM) and a CT50 [2] of 2 µg/mL.
In the case of CCCC(=O)O[C@@H]1C[C@]2(C)C(=O)CC[C@H]2C2=C1[C@]1(C)c3c(coc3C2=O)C(=O)O[C@@H]1COC, the IC50 [1] is reported as 0.4 ng/mL (≈ 0.876 nM) and the CT50 [2] is reported as 0.3 µg/mL.
Work on COC[C@H]1OC(=O)c2coc3c2[C@@]1(C)C1=C(C3=O)[C@@H]2CCC(=O)[C@@]2(C)CC1=O yielded an IC50 [1] of 1.6 ng/mL (≈ 4.16 nM) and a CT50 [2] of 2.8 µg/mL.
COC[C@H]1OC(=O)c2coc3c2[C@@]1(C)C1=C(C3=O)[C@@H]2CCC(=O)[C@@]2(C)C[C@H]1OC(=O)CC(C)C showed an IC50 [1] of 1.16 ng/mL (≈ 2.47 nM) and a CT50 [2] of 0.6 µg/mL.
With CCC(=O)O[C@@H]1C[C@]2(C)C(O)CC[C@H]2C2=C1[C@]1(C)c3c(coc3C2=O)C(=O)O[C@@H]1COC (some centres undefined) the IC50 [1] was 0.38 ng/mL (≈ 0.855 nM) and the CT50 [2] was 0.2 µg/mL.
Work on COC[C@H]1OC(=O)c2coc3c2[C@@]1(C)C1=C(C3=O)[C@@H]2CCC(=O)[C@@]2(C)C[C@H]1OC(C)=O [WORTMANNIN] yielded an IC50 [1] of 1.8 ng/mL (≈ 4.2 nM) and a CT50 [2] of 0.9 µg/mL.
